# Screening data from PubChem BioAssay.
# In the library only some 0.68% were active in any assay of this set; here they are far more common.
# TNAP act hiacc: activators of human TNAP at high phosphate acceptor concentration; activation factor at 20 µM; 200,000 tested, under 10 active; purified TNAP, CDP-star luminescence, 1 M DEA, 30 min; stronger effect = higher value; 0 = EDTA background, 1 = DMSO-only activity; P05186;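 active = activation factor at least 2 at 20 µM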
#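 Control set: EDTA negative control, DMSO positive control / Assay system: human TNAP / Quantity: TNAP 1/800 final / Evaluation: TNAP activation factor scaled between EDTA and DMSO control wells / Measured by: luminescent substrate turnover signal / Compound dosing: one dose, 20 µM / Times: 30 min enzyme reaction at room temperature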
# Furin inhibitor: inhibitors of human furin. P09958. purified furin, fluorogenic substrate cleavage. inhibition, % at 20 µM or 30 µM. actives 0.061% (n = 220,000). AID 463115; in the data active = inhibition above about 25%
# Target sequence (P09958 108-714 limits assumed): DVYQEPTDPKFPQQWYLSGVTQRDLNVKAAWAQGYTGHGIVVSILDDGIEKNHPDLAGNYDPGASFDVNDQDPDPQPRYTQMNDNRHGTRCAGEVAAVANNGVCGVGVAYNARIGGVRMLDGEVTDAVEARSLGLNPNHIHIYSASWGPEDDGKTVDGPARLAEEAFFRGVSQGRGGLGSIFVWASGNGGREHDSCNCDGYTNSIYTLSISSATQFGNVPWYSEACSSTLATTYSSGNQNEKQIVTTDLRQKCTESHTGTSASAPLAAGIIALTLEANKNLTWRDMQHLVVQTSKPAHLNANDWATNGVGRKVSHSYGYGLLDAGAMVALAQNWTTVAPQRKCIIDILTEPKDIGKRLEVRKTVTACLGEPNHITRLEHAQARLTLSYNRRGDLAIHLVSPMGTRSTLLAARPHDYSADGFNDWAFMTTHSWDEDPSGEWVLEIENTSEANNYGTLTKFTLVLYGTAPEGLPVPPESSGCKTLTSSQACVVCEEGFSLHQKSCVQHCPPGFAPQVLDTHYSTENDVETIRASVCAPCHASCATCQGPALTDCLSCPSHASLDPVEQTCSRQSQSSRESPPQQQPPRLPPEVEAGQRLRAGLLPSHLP
# TNAP inh noacc: TNAP (human) inhibition, acceptor-free conditions; P05186; actives 0.26% (n = 200,000); AID 1012; inhibition, % at 20 µM; purified TNAP, CDP-star luminescence, 30 min;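 active = tissue-nonspecific alkaline phosphatase inhibition above about 50% at 20 µM in the single-dose screen, limit read from the data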;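 also: 0% = DMSO negative control and 100% = EDTA positive control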
# TNAP inh hiacc: blocks human TNAP under high phosphate acceptor concentration | purified TNAP, CDP-star luminescence, 1 M DEA | inhibition, % at 20 µM | actives 0.03% (n = 200,000);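 active = over 50% inhibition of tissue-nonspecific alkaline phosphatase at 20 µM in the single-dose screen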;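 also: plate controls were DMSO wells for no effect and EDTA-quenched wells as full inhibition for full effect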
# Efa HMGR inh: inhibitors of class II HMG-CoA reductase from Enterococcus faecalis. AID 1066. actives 0.41% (n = 190,000). inhibition, % at 10 µM. purified E. faecalis HMGR, NADPH absorbance 340 nm kinetic;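 active = inhibition above a set limit, the median over all tested compounds plus 3 SD, cut at about 9.5% in these data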;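 also: enzyme runs in reverse so mevalonate oxidation gives rising NADPH absorbance; 0% = complete reaction with DMSO and 100% = background rate lacking mevalonate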
# Pf gamet viab: P. falciparum stage V gametocyte viability inhibition; actives 0.065% (n = 150,000); AID 743093; inhibition, % at 10.9 µM; P. falciparum stage V gametocytes, ATP luminescence, 24 h;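 active = inhibition above the mean plus 3 SD of compounds within the control limits, set per campaign, cut at about 38% in these data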;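 also: 0% = DMSO wells and 100% = medium only without gametocytes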
# * marks the source's active call; other numbers are inactive results; . = no result given.
SMILES,TNAP act hiacc,Furin inhibitor,TNAP inh noacc,TNAP inh hiacc,Efa HMGR inh,Pf gamet viab
CN(C)c1ccc(/C=C/C=C2/SC(=S)N(c3ccccc3)C2=O)cc1,0.5,-7.1,55.4*,54.2*,2.6,.
CCOc1ccccc1N1CC(C(=O)Nc2ccccc2N2CCOCC2)CC1=O (centres undefined),1.1,-27.5,-10.6,-5.5,-0.8,.
COc1ccc(-c2ccc(SCC(=O)c3ccccc3)nn2)cc1OC,1,-18.6,-2.8,-2.1,11.2*,-5.0
Cn1cnnc1Sc1ccc(C(=O)NCCC(c2ccccc2)c2ccccc2)cc1[N+](=O)[O-],1,-21.4,-3.4,-4.7,-2.5,-12.2
CCN1C(=O)/C(=C\C=C\c2ccccc2[N+](=O)[O-])SC1=S,0.9,-3.0,4.2,9.0,17.7*,3.9
O=[N+]([O-])c1ccc(N/N=C/c2ccc(O)c(O)c2O)c(S(=O)(=O)N2CCOCC2)c1,0.6,-11.3,29.6,35.4,21.8*,.
CC12CCC(C(=O)N(CSC(=S)N/N=C\c3ccccc3O)C1=O)C2(C)C (centres undefined),1,-9.9,-1.6,0.5,9.9*,-16.8
CN(C(=O)COC(=O)CCc1c[nH]c2ccccc12)C(c1ccccc1)c1ccccc1,1,-13.0,-37.2,-3.1,2.1,-6.4
Cc1ccc2ccc(C(Nc3cccc(C(F)(F)F)c3)c3cccnc3)c(O)c2n1 (centres undefined),1.1,-7.7,-42.2,-8.5,0.0,39.0*
Cc1ccc(C(=O)NC2CCCc3ccccc32)o1 (centres undefined),1,25.3*,1.7,-2.0,1.4,-1.5
O=C(CCc1nnc(C2CCCCC2)o1)N1CCC(Oc2cccnc2)CC1,1,-13.2,-2.8,-0.2,0.9,1.1
COc1cc(/C=C/C(=O)CC(=O)/C=C/c2ccc(O)c(OC)c2)ccc1O,0.5,8.4,44.2,52.6*,-0.5,.
O=C(OCC(=O)N1CCCCCC1)c1n[nH]c(=O)c2ccccc12,1.1,-11.6,-7.2,-6.9,-2.2,.
CCNC(=O)C1CC(=O)N(Cc2ccc3c(c2)OCO3)C(=Nc2ccc(F)cc2)S1 (centres undefined),1,32.2*,-2.4,0.0,-5.1,.
COc1ccccc1-c1nnc2n1N=C(c1ccc(O)c(O)c1)CS2,1,-6.1,66.7*,4.4,2.0,.
COc1cc(C(c2c(C)[nH][nH]c2=O)c2c(C)[nH][nH]c2=O)ccc1OS(=O)(=O)c1ccccc1,0.3,-7.9,28.6,71.8*,-1.6,.
COc1cc(C(c2c(C)[nH][nH]c2=O)c2c(C)[nH][nH]c2=O)ccc1OC(C)C,0.1,-21.9,81.8*,87.1*,-7.0,-14.8
COc1ccc(N=CC2=C(O)CC(C)(C)CC2=O)cc1,1.1,34.3*,-7.7,-5.3,-1.2,-15.1
O=C(CS(=O)(=O)c1ccccc1)NCc1ccco1,1.1,-16.9,-11.0,-7.0,0.3,3.3
N#Cc1cc(C(=O)Cc2ccccc2)c[nH]1,1,-23.4,1.2,1.4,-4.4,-33.3
CCN1C(=O)/C(=C/N2CCc3ccccc3C2)SC1=S,.,-14.2,.,.,.,12.8
CC(=O)N[C@@H](C)C(=O)OC(C)C(=O)Nc1cccc([N+](=O)[O-])c1 (some centres undefined),1,-21.9,-4.0,-4.8,-4.2,17.8
Cc1cc(N=CC2=C(O)CC(C)(C)CC2=O)no1,1.1,45.7*,-15.7,-8.9,-4.6,.
Cc1nnc(SCc2ccccc2)n(N)c1=O,1,-21.2,-11.5,-0.5,-3.2,.
CN(CC(=O)NCCc1ccccc1)S(=O)(=O)c1ccccc1,1.1,-28.2,-14.4,-7.3,13.7*,9.7
SMILES,TNAP act hiacc,Furin inhibitor,TNAP inh noacc,TNAP inh hiacc,Efa HMGR inh,Pf gamet viab
CN(C1=NS(=O)(=O)c2ccccc21)c1ccc(OC(=O)c2ccncc2)cc1,1,-29.8,-4.6,-3.7,-0.5,-14.0
CC(=O)Oc1ccc2c(=O)c(-c3nc4ccccc4s3)coc2c1,1,-26.3,-3.1,0.2,-3.0,15.3
Cc1nnc(NC(=O)CSc2n[nH]c(-c3ccccc3)n2)s1,1,-24.5,58.8*,-4.5,-4.3,.
COc1cc(/C=C/C(=O)OCC(=O)NC(=O)NC(C)C)ccc1OCC#N,1.1,-7.2,-9.7,-5.4,-9.4,.
O=C(Nc1nccs1)c1ccc(CSc2nnnn2-c2ccccc2)cc1,1,-18.1,-2.7,-0.5,11.3*,23.0
CN1CCN(NC(=O)CC(C)(C)C)CC1,1,-35.2,-9.1,-4.1,-1.1,-15.1
CC(C)NS(=O)(=O)c1ccc(NC(=O)NC2CCCCC2)cc1,1,-8.2,-26.1,-4.1,-3.5,-18.7
NNC(=O)c1cc(O)c(O)c(O)c1,0.8,10.8,57.5*,15.1,-0.2,8.3
Cc1ccc(CCN2C(=O)c3ccccc3C2C(=O)NCc2cccnc2)cc1 (centres undefined),1,-24.9,-4.0,-2.9,-4.2,-28.5
CN1CCS/C1=C/C=C1\SC(=S)N(CC(=O)O)C1=O,0.6,-9.7,41.1,43.0,-1.3,1.2
CCOc1ccc(NC(=O)CN(C)CC(=O)Nc2ccc(Br)cc2F)cc1OCC,1,-28.2,-5.7,2.0,-1.9,-36.3
O=C(NCCOc1ccccc1Cl)C(=O)c1c[nH]c2ccccc12,1,-22.7,-2.8,-2.0,16.7*,-3.0
O=C(C1CC1)N1CCCC(c2ccc(Cl)cc2)=N1,1,-31.4,7.9,1.8,10.0*,-3.8
Cc1cc(N)n2ncc(-c3ccc(F)cc3)c2n1,1.1,-18.7,-6.6,-8.3,0.5,.
Cc1ccc(-n2nc(C(=O)O)c(O)cc2=O)cc1,1,-24.0,-5.1,-2.5,-3.5,-11.2
COc1cc(/C=C/C(=O)OCC(=O)NC(=O)NC(C)C)ccc1O,.,27.2*,.,.,.,-0.8
Cc1ccc(-n2[nH]c(C)c(/C=N/Nc3ccc([N+](=O)[O-])cc3[N+](=O)[O-])c2=O)cc1,0.5,-9.7,35.0,51.3*,-4.7,-1.4
CCOC(=O)/C=C/C(=O)OCC(=O)Nc1ccc(C)cc1,1,0.6,-0.2,1.3,11.3*,1.0
Cc1nn(-c2ccccc2)c(N2CCCC2)c1C=O,1,-25.2,-14.7,-3.4,0.1,40.0*
Cc1ccc(NC(=O)Cn2cccc2)cc1Cl,1.1,7.2,-5.1,-9.2,0.9,.
CC(=O)OCC1=C(C(=O)O)N2C(=O)C(NC(=O)c3ccc(F)cc3)C2SC1 (centres undefined),1.1,-24.5,-15.5,-6.5,11.3*,-8.7
COc1ccc(OC)c(NC(=S)N2CCN(Cc3ccccc3)CC2)c1,1,-15.3,-11.1,-4.1,1.7,0.0
COc1ccc(S(=O)(=O)N2CCCCCC2)cc1N(C)S(=O)(=O)c1ccc(C)cc1,1,3.8,-8.1,3.7,-1.1,-4.7
